Test results from ChEMBL document CHEMBL5724801, “EUbOPEN Chemogenomics Library - Multiplex” (2024).
Where “and” joins values, the source holds several entries; their conditions need not be identical. Equal entries are not always repeated.

System: U2OS
Test: Multiplex assay against U2OS
Format: toxicity, cell-based
Conditions: human
Summary of the method: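 At seeding, live cells were stained with Hoechst33342, BioTracker Green Microtubule Cytoskeleton Dye, MitoTracker Red and Annexin V Alexa Fluor 680. After compound addition they were imaged on a CQ1 microscope at 37°C and 5% CO2, and CellPathfinder machine-learning gating sorted them into Hoechst high-intensity objects or normal cells, with normal cells further split into healthy, pyknosed or fragmented nuclei and pyknosed cells into mitotic or apoptotic. Tubulin, mitochondrial-mass and membrane-permeability phenotypes are given as per cents of cells with healthy nuclei.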

[1] = 12 h, 1 µM, compound concentration 1 uM
[2] = 12 h, 10 µM, compound concentration 10 uM
[3] = 24 h, 1 µM, compound concentration 1 uM
[4] = 24 h, 10 µM, compound concentration 10 uM
[5] = 48 h, 1 µM, compound concentration 1 uM
[6] = 48 h, 10 µM, compound concentration 10 uM

Nc1nc(CC(=O)Nc2ccc(CCNC[C@H](O)c3ccccc3)cc2)cs1 [MIRABEGRON]
Population Apoptotic (%) [1]: 86% and 100% | Population Fragmented Nuclei (%) [1]: 24% and 13% | Population Healthy Nuclei (%) [1]: 62% and 74% | Population Hoechst High Intensity Objects (%) [1]: 1% and 0% | Population Membrane Permeable-Phenotype (%) [1]: 6% and 5% | Population Mitochondria Different-Phenotype (%) [1]: 3% and 2% | Population Mitotic Cells (%) [1]: 13% and 0% | Population Normal (%) [1]: 98% and 99% | Population Pyknosed Nuclei (%) [1]: 12% | Population Tubulin-Different-Phenotype (%) [1]: 4% and 5% | Total Cell Count [1]: 240 and 107 | Population Apoptotic (%) [2]: 86% and 66% | Population Fragmented Nuclei (%) [2]: 18% and 21% | Population Healthy Nuclei (%) [2]: 70% and 71% | Population Hoechst High Intensity Objects (%) [2]: 1% and 0% | Population Membrane Permeable-Phenotype (%) [2]: 6% and 7% | Population Mitochondria Different-Phenotype (%) [2]: 2% and 3% | Population Mitotic Cells (%) [2]: 13% and 33% | Population Normal (%) [2]: 98% and 99% | Population Pyknosed Nuclei (%) [2]: 11% and 6% | Population Tubulin-Different-Phenotype (%) [2]: 4% and 1% | Total Cell Count [2]: 319 and 136 | Population Apoptotic (%) [3]: 82% and 58% | Population Fragmented Nuclei (%) [3]: 21% and 11% | Population Healthy Nuclei (%) [3]: 70% and 79% | Population Hoechst High Intensity Objects (%) [3]: 2% and 0% | Population Membrane Permeable-Phenotype (%) [3]: 4% and 9% | Population Mitochondria Different-Phenotype (%) [3]: 2% and 3% | Population Mitotic Cells (%) [3]: 17% and 41% | Population Normal (%) [3]: 97% and 99% | Population Pyknosed Nuclei (%) [3]: 8% and 9% | Population Tubulin-Different-Phenotype (%) [3]: 3% and 7% | Total Cell Count [3]: 289 and 125 | Population Apoptotic (%) [4]: 86% and 76% | Population Fragmented Nuclei (%) [4]: 17% and 20% | Population Healthy Nuclei (%) [4]: 75% and 71% | Population Hoechst High Intensity Objects (%) [4]: 1% | Population Membrane Permeable-Phenotype (%) [4]: 5% and 9% | Population Mitochondria Different-Phenotype (%) [4]: 3% and 5% | Population Mitotic Cells (%) [4]: 13% and 23% | Population Normal (%) [4]: 98% | Population Pyknosed Nuclei (%) [4]: 7% | Population Tubulin-Different-Phenotype (%) [4]: 3% and 4% | Total Cell Count [4]: 405 and 167 | Population Apoptotic (%) [5]: 84% and 78% | Population Fragmented Nuclei (%) [5]: 17% and 12% | Population Healthy Nuclei (%) [5]: 72% and 74% | Population Hoechst High Intensity Objects (%) [5]: 2% | Population Membrane Permeable-Phenotype (%) [5]: 4% and 8% | Population Mitochondria Different-Phenotype (%) [5]: 3% | Population Mitotic Cells (%) [5]: 15% and 21% | Population Normal (%) [5]: 97% | Population Pyknosed Nuclei (%) [5]: 9% and 13% | Population Tubulin-Different-Phenotype (%) [5]: 3% and 7% | Total Cell Count [5]: 394 and 179 | Population Apoptotic (%) [6]: 87% and 70% | Population Fragmented Nuclei (%) [6]: 14% | Population Healthy Nuclei (%) [6]: 74% and 78% | Population Hoechst High Intensity Objects (%) [6]: 2% | Population Membrane Permeable-Phenotype (%) [6]: 5% and 3% | Population Mitochondria Different-Phenotype (%) [6]: 2% and 3% | Population Mitotic Cells (%) [6]: 12% and 29% | Population Normal (%) [6]: 97% | Population Pyknosed Nuclei (%) [6]: 10% and 7% | Population Tubulin-Different-Phenotype (%) [6]: 2% and 1% | Total Cell Count [6]: 534 and 232

COc1ccc2c(c1OCc1ccccc1)C[C@@H](C(=O)O)N(C(=O)C(c1ccccc1)c1ccccc1)C2 [OLODANRIGAN]
Population Apoptotic (%) [1]: 82% and 66% | Population Fragmented Nuclei (%) [1]: 31% and 18% | Population Healthy Nuclei (%) [1]: 59% and 75% | Population Hoechst High Intensity Objects (%) [1]: 2% and 3% | Population Membrane Permeable-Phenotype (%) [1]: 4% and 6% | Population Mitochondria Different-Phenotype (%) [1]: 0% and 4% | Population Mitotic Cells (%) [1]: 17% and 33% | Population Normal (%) [1]: 97% and 96% | Population Pyknosed Nuclei (%) [1]: 8% and 5% | Population Tubulin-Different-Phenotype (%) [1]: 1% and 2% | Total Cell Count [1]: 286 and 112 | Population Apoptotic (%) [2]: 78% and 81% | Population Fragmented Nuclei (%) [2]: 30% and 26% | Population Healthy Nuclei (%) [2]: 64% and 63% | Population Hoechst High Intensity Objects (%) [2]: 1% and 0% | Population Membrane Permeable-Phenotype (%) [2]: 6% and 2% | Population Mitochondria Different-Phenotype (%) [2]: 1% | Population Mitotic Cells (%) [2]: 21% and 18% | Population Normal (%) [2]: 98% and 99% | Population Pyknosed Nuclei (%) [2]: 5% and 10% | Population Tubulin-Different-Phenotype (%) [2]: 2% | Total Cell Count [2]: 273 and 110 | Population Apoptotic (%) [3]: 87% and 55% | Population Fragmented Nuclei (%) [3]: 25% and 18% | Population Healthy Nuclei (%) [3]: 64% and 74% | Population Hoechst High Intensity Objects (%) [3]: 0% and 2% | Population Membrane Permeable-Phenotype (%) [3]: 2% and 9% | Population Mitochondria Different-Phenotype (%) [3]: 0% and 6% | Population Normal (%) [3]: 99% and 97% | Population Pyknosed Nuclei (%) [3]: 10% and 6% | Population Tubulin-Different-Phenotype (%) [3]: 2% and 5% | Total Cell Count [3]: 311 and 143 | Population Apoptotic (%) [4]: 83% and 50% | Population Fragmented Nuclei (%) [4]: 27% and 22% | Population Healthy Nuclei (%) [4]: 66% and 72% | Population Hoechst High Intensity Objects (%) [4]: 1% and 0% | Population Membrane Permeable-Phenotype (%) [4]: 4% | Population Mitochondria Different-Phenotype (%) [4]: 0% and 1% | Population Normal (%) [4]: 98% and 100% | Population Pyknosed Nuclei (%) [4]: 5% and 4% | Population Tubulin-Different-Phenotype (%) [4]: 1% and 2% | Total Cell Count [4]: 318 and 123 | Population Apoptotic (%) [5]: 91% and 78% | Population Fragmented Nuclei (%) [5]: 22% and 14% | Population Healthy Nuclei (%) [5]: 70% and 77% | Population Hoechst High Intensity Objects (%) [5]: 3% and 4% | Population Membrane Permeable-Phenotype (%) [5]: 4% and 3% | Population Mitochondria Different-Phenotype (%) [5]: 1% and 3% | Population Mitotic Cells (%) [5]: 8% and 21% | Population Normal (%) [5]: 96% and 95% | Population Pyknosed Nuclei (%) [5]: 7% | Population Tubulin-Different-Phenotype (%) [5]: 2% | Total Cell Count [5]: 483 and 184 | Population Apoptotic (%) [6]: 88% and 85% | Population Fragmented Nuclei (%) [6]: 20% and 18% | Population Healthy Nuclei (%) [6]: 71% and 77% | Population Hoechst High Intensity Objects (%) [6]: 1% | Population Membrane Permeable-Phenotype (%) [6]: 5% and 7% | Population Mitochondria Different-Phenotype (%) [6]: 1% and 6% | Population Mitotic Cells (%) [6]: 11% and 14% | Population Normal (%) [6]: 98% | Population Pyknosed Nuclei (%) [6]: 8% and 4% | Population Tubulin-Different-Phenotype (%) [6]: 3% and 5% | Total Cell Count [6]: 451 and 163
